Source: PubChem BioAssay
In the library only some 2% were active in any assay of this set; here they are far more common.
TCR CD3 inh: inhibitors of human TCR-CD3 interaction, primary screen, biochemical, fluorescence, TAMRA-labeled TCR probe; T-cell receptor (TCR); inhibition, % at 9.4 µM; 0.37% of 360,000 active; in the data active means inhibition above about 19%;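 further: recombinant mutant TCR 2C K166C tagged with TAMRA read by polarization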
ARFGAP1 inhibitor: inhibitors of rat ARFGAP1 GAP activity, primary screen, biochemical, fluorescence polarization, GDP tracer | ADP-ribosylation factor GTPase-activating protein 1 (Rattus norvegicus), Q62848 | Arfgap1-stimulated ARF1 GTP hydrolysis, GDP FP detection | inhibition, % at 16.5 µM | 0.26% of 360,000 active | AID 651572, 2012;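 active means inhibition above a per-plate limit, mean inhibition of low control wells plus 3 SD, cut at about 25% in these data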
Target sequence (Q62848 1-136 limits assumed): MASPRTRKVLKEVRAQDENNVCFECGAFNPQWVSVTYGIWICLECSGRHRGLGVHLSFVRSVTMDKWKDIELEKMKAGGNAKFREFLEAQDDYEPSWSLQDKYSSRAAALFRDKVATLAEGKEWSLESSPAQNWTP
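System: truncated rat Arfgap1 GAP domain / Benchmarks: high control wells lacking Arfgap1, low control full reaction with DMSO / Times: compound-enzyme preincubation 20 min, reaction 120 min, detection 60 min, 25 °C / Repeats: one replicate per compound / Also added: human ARF1(Δ1-17)-GTP substrate / Measured by: Tracer-displacement fluorescence polarization with EDTA stop, 620/688 nm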
ASAP1 GAP inh: inhibitors of human ASAP1 ArfGAP activity, primary screen, biochemical, fluorescence polarization; Arf-GAP with SH3 domain, ANK repeat and PH domain-containing protein 1 (Homo sapiens), …; ASAP1-stimulated ARF1 GTP hydrolysis, GDP FP detection; inhibition, % at 16.5 µM; 0.19% of 360,000 active; AID 624377, 2012; in the data active means inhibition above about 25%
UHRF1 binding: UHRF1 methylated DNA binding inhibitors, primary screen, counter-screen for MBD2 inhibitor project, biochemical, TR-FRET, human UHRF1, single concentration; E3 ubiquitin-protein ligase UHRF1 (Homo sapiens), Q96T88; UHRF1 binding to methylated oligo; inhibition, % at 4.4 µM; 0.75% of 370,000 active; AID 687016, 2013; in the data active means inhibition above about 21%;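 further: UHRF1 SRA domain binding a hemimethylated CpG hairpin DNA probe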
LEDGF integ inh: blockers of LEDGF/p75-dependent integrase strand transfer – biochemical, TR-FRET, high throughput, primary screen; TR-FRET IN-LEDGF/p75 DNA integration, Eu/Cy5; inhibition, % at 3.7 µM; 0.64% of 370,000 active; AID 743269, 2014;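 active means inhibition above the screen-wide mean plus 3 SD, cut at about 13% in these data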;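 further: signal is the Cy5 over europium emission ratio at 671 and 618 nm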
MBD2 inh: inhibitors of MBD2 binding to methylated DNA, primary screen, biochemical, TR-FRET, DNA-binding domain, human. Methyl-CpG-binding domain protein 2 (Homo sapiens), Q9UBB5. MBD2 binding to methylated oligonucleotide. 0.31% of 370,000 active. inhibition, % at 4.4 µM; in the data active means inhibition above about 13%
Target sequence (Q9UBB5 whole entry, looked up, the tested form may be a part): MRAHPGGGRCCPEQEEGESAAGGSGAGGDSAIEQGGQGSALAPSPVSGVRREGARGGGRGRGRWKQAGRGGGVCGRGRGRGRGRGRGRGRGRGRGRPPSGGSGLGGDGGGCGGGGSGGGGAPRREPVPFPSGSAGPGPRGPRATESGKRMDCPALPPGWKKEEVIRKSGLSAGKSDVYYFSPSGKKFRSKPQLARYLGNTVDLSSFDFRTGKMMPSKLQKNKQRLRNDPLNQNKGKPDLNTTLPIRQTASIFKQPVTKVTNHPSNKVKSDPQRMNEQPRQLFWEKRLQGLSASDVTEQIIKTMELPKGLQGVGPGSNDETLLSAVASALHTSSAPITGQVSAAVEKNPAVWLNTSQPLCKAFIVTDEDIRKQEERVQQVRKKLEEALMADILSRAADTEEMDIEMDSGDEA
IN multimer act: HIV-1 IN multimer formation enhancers, counter-screen for LEDGF/p75 integration inhibitor project, biochemical, TR-FRET; TR-FRET HIV-1 integrase multimerization; 17% of 2,000 active; activation, % at 7.7 µM; shares compounds with LEDGF integ inh; in the data active means activation above about 8.9%
TR-FRET interf: TR-FRET optical interference artefacts, confirmation, artefact control for LEDGF/p75-dependent integration inhibitor project, biochemical, HIV-1 IN multimerization; shares compounds with LEDGF integ inh; TR-FRET optical interference counterscreen; inhibition, % at 7.7 µM; 2,000 tested, under 10 active; AID 1053135, 2014;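 active means inhibition above the mean over all tested compounds plus 3 SD, which no compound reached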
IN-LEDGF confirm: inhibitors of HIV-1 IN-LEDGF/p75 DNA integration, confirmation, biochemical, TR-FRET | shares compounds with LEDGF integ inh | TR-FRET LEDGF/p75-dependent HIV-1 integration | inhibition, % at 3.7 µM | 36% of 2,000 active | AID 1053136, 2014; in the data active means inhibition above about 14%
A number is an active result; n = inactive; x = no result given.

SMILES | TCR CD3 inh | ARFGAP1 inhibitor | ASAP1 GAP inh | UHRF1 binding | LEDGF integ inh | MBD2 inh | IN multimer act | TR-FRET interf | IN-LEDGF confirm
COc1ccc2nc(NCCNC(=S)NCCCN3CCOCC3)c(C#N)cc2c1 | n | n | n | n | 35 | n | n | n | n
Cc1ccc(CNC(=O)OC(C)(C)C)c(/C=C/S(=O)(=O)NCc2ccc(F)cc2)c1 | x | x | x | n | n | n | x | x | x
O=C(NC1CCCCN(Cc2cccc(Cl)c2)C1=O)c1ccccn1 (stereo not given) | x | x | x | n | n | n | x | x | x
Cc1ccc(/C=C2\Oc3cc(OCC(=O)NN)ccc3C2=O)o1 | n | n | n | n | 21 | n | n | n | 14
O=C1COc2ccc(C(=O)c3ccccc3)cc2CN1 | n | n | n | n | 50 | n | n | n | n
C/C(=N\NC(=O)c1ccccc1O)c1c(O)cc(C)oc1=O | n | n | n | n | n | n | x | x | x
O=C(OCC#CCSc1nnc(-c2ccc(F)cc2)o1)c1ccc(F)cc1 | x | x | x | n | n | n | x | x | x
O=C(CCNS(=O)(=O)c1ccccc1)NNC(=O)C1COc2ccccc2O1 (stereo not given) | n | n | n | n | 14 | n | n | n | n
COc1ccc(C(=O)/C=C/c2ccccc2)c(O)c1 | n | n | n | n | n | n | x | x | x
CCN(CC)c1ccc(N=Cc2ccc(N(CC)CC)cc2O)cc1 | n | n | n | n | 15.1 | n | n | n | n
CC(C)NC(=O)N(C)C[C@H]1Oc2c(NS(=O)(=O)c3ccccc3)cccc2C(=O)N([C@H](C)CO)C[C@@H]1C | n | n | n | n | 35 | n | n | n | n
COc1cc(C(=O)O)c2c(c1C)OC(=O)c1c(C)cc(O)c(C=O)c1O2 | n | n | n | n | 17 | n | n | n | 38
Cc1nn(C)c(C)c1/C=C(\C#N)S(=O)(=O)c1ccc(F)cc1 | n | n | n | n | n | n | x | x | x
CN1CCN(S(=O)(=O)c2cccc(C(=O)N3CCN(c4ccccc4F)CC3)c2)CC1 | n | n | n | n | 26 | n | n | n | n
CN(C)c1cccc2c1c(NS(=O)(=O)c1cn(C)cn1)nn2C | n | n | n | n | 15 | n | n | n | n
O=C(NNC(=O)C1CCN(S(=O)(=O)c2ccc(Cl)cc2)CC1)c1ccc(Cl)cc1 | n | n | n | n | 84 | n | n | n | n
COc1ccccc1NC(=O)CSCC(=O)N1c2ccccc2CCc2ccccc21 | n | n | n | n | 13 | n | n | n | n
COc1ccccc1-c1nnc2sc(COc3ccccc3)nn12 | n | n | n | n | 28 | n | n | n | n
O=C(O)/C=C/C(=O)N1Cc2cc3ccccc3nc2C1 | n | n | n | n | 18.8 | n | n | n | n
CCOC(=O)N1CCN(C(=O)c2ccc3nc4ccc(Cl)cc4c(=O)n3c2)CC1 | n | n | n | n | 17.6 | n | n | n | n
O=C1OC(c2cccs2)=N/C1=C/c1ccc(-c2cccc(C(=O)O)c2)o1 | n | n | n | 44 | 29 | n | 9.5 | n | 15
O=CN/C=C/c1cc(O)ccc1O | n | n | n | n | 24 | n | 18 | n | n
CCN(C[C@H]1N[C@@](C)(C(=O)OC)[C@H]2C(=O)N(C)C(=O)[C@@H]12)S(=O)(=O)c1ccc(C)cc1 | n | n | n | n | 34.5 | n | n | n | n
Cc1ccc(NC(=O)CN2C(=O)NC(C)(CCc3ccccc3)C2=O)cc1 (stereo not given) | n | n | n | n | n | n | x | x | x
O=C(c1ccc(Br)cc1)c1sc(N2CCOCC2)nc1-c1ccccc1 | n | n | n | n | n | n | x | x | x
SMILES | TCR CD3 inh | ARFGAP1 inhibitor | ASAP1 GAP inh | UHRF1 binding | LEDGF integ inh | MBD2 inh | IN multimer act | TR-FRET interf | IN-LEDGF confirm
O=C(CCCN1C(=O)/C(=C/c2ccccc2)SC1=S)Nc1ccccc1O | n | n | n | n | n | n | x | x | x
O=C1Cc2cc(S(=O)(=O)N3CCN(c4ccccc4)CC3)ccc2N1 | n | n | n | n | n | n | x | x | x
C[n+]1cccc2c(Br)ccc([O-])c21 | n | n | n | n | 45 | n | n | n | 61
O=C(Cn1cncn1)NCc1ccc(Cl)cc1 | n | n | n | n | 19 | n | n | n | n
Cc1[nH]c2ccc(C(=O)OCC(=O)Nc3cccc(S(N)(=O)=O)c3)cc2c1C | n | n | n | n | n | n | x | x | x
O=C(Nc1cccc(Br)c1)C1CCCC1 | n | n | n | n | n | n | x | x | x
CCc1nc2ccc(C(=O)NCc3cccs3)cn2c1N(CCC(C)C)CCN(C)C | n | n | n | n | 14 | n | n | n | n
CCN(C[C@H]1N[C@@](Cc2ccccc2)(C(=O)OC)[C@H]2C(=O)N(C)C(=O)[C@@H]12)S(=O)(=O)c1ccc(-c2ccccc2)cc1 | n | n | n | n | n | n | x | x | x
O=C(c1ccccc1)c1nn(-c2ccccc2)c(=O)cc1C(F)(F)F | n | n | n | n | n | n | x | x | x
CCOC(=O)c1csc(NC(=O)C2CCCN(S(=O)(=O)c3ccc([N+](=O)[O-])cc3)C2)n1 (stereo not given) | x | x | x | n | n | n | x | x | x
COc1ccc(-n2c(SCC(=O)Nc3ccccc3)nc(O)cc2=O)cc1 | n | n | n | n | 53 | n | n | n | n
Cc1ccsc1/C=C/C1=Cc2c(sc(NC(=O)CSc3n[nH]c(N)n3)c2C#N)C(C)(C)C1 | n | n | n | n | 18 | n | n | n | 39
Nc1nc(SCc2cccnc2)c2ncn(C3OC(CO)C(O)C3O)c2n1 (stereo not given) | n | n | n | n | n | n | x | x | x
Nc1n[nH]c(CCCO)n1 | n | n | n | n | 25 | n | n | n | n
Cc1ccc2c(c1)C(=O)c1ccccc1CS2=O (stereo not given) | n | n | n | n | n | n | x | x | x
Fc1cccc(Cl)c1/C=N/Nc1ccccn1 | n | n | n | n | n | n | x | x | x
